# In the EternaBench riboswitch data:
# Test system: MS2 coat protein
# Assay: apparent Kd, MS2 coat protein; higher = weaker binding; RNA-MaP array; FMN 200 µM where present
# Summary of the method: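 Stalled E. coli RNA polymerase transcribed each design on Illumina sequencing-chip clusters. The clusters were titrated with SNAP-549-labelled MS2 coat protein, starting at 0.7 or 1.5 nM and doubling up to 3 µM, first without ligand and then with constant ligand, in 100 mM Tris-HCl pH 7.5, 80 mM KCl, 4 mM MgCl2, BSA, DTT, yeast tRNA and Tween-20. Green signal was normalised to red-channel RNA signal and to the control-cluster median Fmax. The apparent Kd is the median of filtered binding-curve fits made for each cluster.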
# [1] = designed as: OFF switch for flavin mononucleotide, no ligand
# [2] = ligand present: flavin mononucleotide, designed as: OFF switch for flavin mononucleotide
# [3] = designed as: ON switch for flavin mononucleotide, no ligand
# [4] = ligand present: flavin mononucleotide, designed as: ON switch for flavin mononucleotide
Sequence,apparent Kd [1],apparent Kd [2],apparent Kd [3],apparent Kd [4]
UCGGCGCGAGGAUAUGCGGUUCCUCCCUAGGGCCGGAGCGUACAUGAGGAUCACCCAUGUAGAAGGCGCGCCGC,12.3 nM,15 nM,–,–
GUUAAGGUAGGAUAUACGAUAAUAUAGGGUAGAUAUAGAACACAUGAGGAUCACCCAUGUAGAAGGACCAAUUG,29.5 nM,88.9 nM,–,–
CUCGGACAUGAGGAUCACCCAUGUGAGGAUAUGGCGCUAUCGUCAUUAGACGAUUGCGCCAGAAGGCACAAAUG,85.2 nM,268 nM,–,–
GUAGCAUACCGAGGAUAUUCAGGGCGUGGAUAUACAUGAGGAUCACCCAUGUGGCGGAAGCCUAGGGAGAAGGCGGAAUGCUAC,–,–,21.3 nM,16.8 nM
GACUUGGCUACAUGAGGAUCACCCAUGUUUGACUGGAUCGAUUAGGAUAUAGUGAUAUGCAACAAUUAGAAGGGAUGUUUACGG,–,–,52.9 nM,42.2 nM
ACAUGAGGAUCACCCAUGUAAUAACAUCGGUUAUACGAAAGUGAGGAUAUCGAUCAGGCAUAUUACGAGAAGGCACAAUAGGGA,–,–,41.3 nM,43.2 nM
GAGUGACACCAGAAGGGCCAGGAAAGAACCCUGGUAGGAUAUGGAGCGCCCUCGUAACGACCGACAUGAGGAUCACCCAUGUCC,–,–,193 nM,34.7 nM
UUCGCUAAGGUGUAGCGAGACAUGCAAGAAGGGUGAAGAACAUGAGGAUCACCCAUGUAGACGGUACAGGAUAUUGAUUGACGA,–,–,128 nM,89.3 nM
UUUGUUUAUGUGAGGAUAUACUGUUUGUUUUGUUUGUAGAAGGUACAUGAGGAUCACCCAUGUUUUGUAUUUAU,21.5 nM,18.8 nM,–,–
AACGUGUGAGGAUAUUAGUUGUACGUCAAUAGACGUAUAAGUGAGAAGGCACAUGAGGAUCACCCAUGUUCCUG,23.9 nM,195 nM,–,–
GUCAGCUCGUCAGGAUAUACGUCACUGCUUCGGCAGUGUGGUAAGAUCACAUGAGGAUCACCCAUGUAGAAGGGACGAGCUGAC,13.7 nM,252 nM,–,–
UUAGGCUUCUAGAAGGCGGUCCAGCUAGAGGACCGAGGAUAUAGGCACCUAACAUGAGGAUCACCCAUGUUAGUGAUUCCUCAA,132 nM,166 nM,–,–
AGAUGGUAGAGAGGAUAUCAUGUGCUGACAUGAGGAUCACCCAUGUAGGGACGUCAGUCCAAUUAUGAGAAGGCUCUACCAUCU,–,–,49.4 nM,40.2 nM
CGCAACAUACAGAAGGAGUAAAUUAGAAGUGUACUAGGAUAUGUAAACAUGAGGAUCACCCAUGUCGAAUGUGUUAUAGUUGCG,8.24 nM,8.53 nM,–,–
GCUAGUAUUGCAGGAUAUUGAGAUUAAUUAAGGCAAGAAGGGCAUUACAUGAGGAUCACCCAUGUUUUCCUUAGUCAUACUAGC,7.12 nM,7.4 nM,–,–
UGCAUGUAGGAGAAGGAGGACUUCAUGAGGAUCACCCAUGUGUUAGGACUUAGGAUAUUUGACGACAUGAGGAUCACCCAUGUG,–,–,80.1 nM,71.9 nM
GUCUCAGCUGAGGAUAUUAUCUGGCUCGACCGAUAAGAAGGCAGUACAUGAGGAUCACCCAUGUGGUUCGUUCG,37.6 nM,84.9 nM,–,–
CGGUCUUGUAACUAUUUGUUUCACAUGAGGAUCACCCAUGUCAGAAGGAGGUACAUCUAUUAGACCUAGGAUAUGACGUGUAAG,27.5 nM,100 nM,–,–

Sequence,apparent Kd [1],apparent Kd [2],apparent Kd [3],apparent Kd [4]
CCCUUUAGAAAAGGGACAUGAGGAUCACCCAUGUAGGCUGCACAGGAUAUCGAUCGGAGGCGGUACGAGAAGGGUGAUGUCAUU,–,–,58.3 nM,72.1 nM
UGUUAAUAUCGAGGAUAUGUCUAGACACAUGAGGAUCACCCAUGUAUGUGUAUAGAAGGCGAUAUUAACAGCAUGUUACAUGCU,–,–,39.9 nM,17.5 nM
GGAGCCGGCCUAGGAUAUUUCAUAUUUAAACAUGAGGAUCACCCAUGUAGGCCAGAAGGCCUUGGGAAGAAGGAGGUCGGCUCC,–,–,88.1 nM,17.5 nM
GGAUAGGACAGAGGAUAUACGUGCUAGAGAUACUAGCAAAAUUUCCUCACAUGAGGAUCACCCAUGUAGAAGGCUGUCCUAUAG,16.7 nM,432 nM,–,–
ACUAGAAGCGUGAGAUAUCACAUGAGGAUCACCCAUGUGACACAGGAUAUAACAAUAUCAGAAGGUUAGAAGGGUGAGCACGCC,–,–,164 nM,45.6 nM
UAUUAAUGCAAGGAUAUGCUUUUAAUUUUUUUUGCAGAAGGUGCAACAUGAGGAUCACCCAUGUUUCAGGGUAU,42.1 nM,57.6 nM,–,–
UGUGUCUGUAGAGGAUAUCCGGGCGUUCUGCUAGGAGAAGGCUGCAACACAUGAGGAUCACCCAUGUAGGUUGUGUCUCUCUAC,4.82 nM,9.87 nM,–,–
CAGCAAUGUAAGAAGGCUGCUCCGAUAAGGAGCAGAGGAUAUUACAUGAGGAUCACCCAUGUAUGAACCAAUAGCUGAAAUAAA,8.78 nM,94.2 nM,–,–
GAAAAGGUAGGAUAUACGAAAAAAAAGGGUAGAAAAAAAAAACAUGAGGAUCACCCAUGUAGAAGGACCAAAAG,39.6 nM,93.2 nM,–,–
GUAUUACAUGAGGAUCACCCAUGUGAGGAUAUCGAUGUAACUAGCAGCGUGCGGGACUCGAGAAGGCACUUGGA,49.1 nM,142 nM,–,–
GUGAAACAUGAGGAUCACCCAUGUGAGGAUAUGAUACUAUGUACUUCGGUACAUAGUAUCAGAAGGCACAGUGA,96.1 nM,282 nM,–,–
AACCACGUUAGAUUAAGCGUGACAUGAGGAUCACCCAUGUGUCAGGAUAUACAUGGGCGGGCCCAGUAGAAGGGACUUAAUAGC,–,–,146 nM,91 nM
GUAGCUGCAGGAUAUCUAUCUUCUGACAUGAGGAUCACCCAUGUACUUACUUGGCUCAGUGGAGAAGGGCAGCGUU,124 nM,84.2 nM,–,–
GCCAGGCGAGGAUAUGCGAGGUAGCCUUUGUCCGGAUACUGACAUGAGGAUCACCCAUGUAGAAGGUGCCUAGG,70.2 nM,258 nM,–,–
UCUAGACCGACAGGAUAUCAUGGCUGGAUAUAGUACAUGAGGAUCACCCAUGUCGGCUAGAGCGAUGAGAAGGGUCGGUUGCUC,–,–,414 nM,87.3 nM
CUGGUUGUCGUAGGAUAUGUAGGAUAUUCCUACAUGAGGAUCACCCAUGUUCGCAUGGAAGAAAGACAGAAGGACGAUGACCAG,–,–,816 nM,50.2 nM
GCUGGAAAAGGAUAUACAUAACGUGCGUCAGCACGAGGCCUACAUGAGGAUCACCCAUGUAGAAGGUUUCCAGC,17.1 nM,25.9 nM,–,–
UGCUAGGAUGGGUCUAAUGGACCUCAGGAUAUGCUUGUACAUGAGGAUCACCCAUGUAACAUUGUGCAGAAGGGAGGAUCCACG,–,–,8.45 nM,4.93 nM
